PfG6PD inh = PfG6PD (Plasmodium falciparum) enzyme inhibition; PfGluPho enzyme, NADPH resazurin-diaphorase fluorescence; inhibition, % at 20 µM; 350,000 compounds, 0.78% hits; AID 504690;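 active = inhibition reaching at least a set limit at 20 µM in the primary screen, cut at about 59% in these data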;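 note: 0% = DMSO wells with substrate and 100% = DMSO wells lacking glucose-6-phosphate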
HKDC1 inhibitor = HKDC1 (human) hexokinase inhibition | recombinant HKDC1, G6PDH/diaphorase resazurin coupled fluorescence | 340,000 compounds, 0.16% hits | AID 493160 | Q2TB90 | inhibition, % at 20 µM;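 active = inhibition above about 35% when tested at 20 µM, limit read from the data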;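 note: plate controls were DMSO wells with enzyme for no effect and DMSO wells lacking enzyme for full effect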
Target sequence (Q2TB90 whole entry, looked up): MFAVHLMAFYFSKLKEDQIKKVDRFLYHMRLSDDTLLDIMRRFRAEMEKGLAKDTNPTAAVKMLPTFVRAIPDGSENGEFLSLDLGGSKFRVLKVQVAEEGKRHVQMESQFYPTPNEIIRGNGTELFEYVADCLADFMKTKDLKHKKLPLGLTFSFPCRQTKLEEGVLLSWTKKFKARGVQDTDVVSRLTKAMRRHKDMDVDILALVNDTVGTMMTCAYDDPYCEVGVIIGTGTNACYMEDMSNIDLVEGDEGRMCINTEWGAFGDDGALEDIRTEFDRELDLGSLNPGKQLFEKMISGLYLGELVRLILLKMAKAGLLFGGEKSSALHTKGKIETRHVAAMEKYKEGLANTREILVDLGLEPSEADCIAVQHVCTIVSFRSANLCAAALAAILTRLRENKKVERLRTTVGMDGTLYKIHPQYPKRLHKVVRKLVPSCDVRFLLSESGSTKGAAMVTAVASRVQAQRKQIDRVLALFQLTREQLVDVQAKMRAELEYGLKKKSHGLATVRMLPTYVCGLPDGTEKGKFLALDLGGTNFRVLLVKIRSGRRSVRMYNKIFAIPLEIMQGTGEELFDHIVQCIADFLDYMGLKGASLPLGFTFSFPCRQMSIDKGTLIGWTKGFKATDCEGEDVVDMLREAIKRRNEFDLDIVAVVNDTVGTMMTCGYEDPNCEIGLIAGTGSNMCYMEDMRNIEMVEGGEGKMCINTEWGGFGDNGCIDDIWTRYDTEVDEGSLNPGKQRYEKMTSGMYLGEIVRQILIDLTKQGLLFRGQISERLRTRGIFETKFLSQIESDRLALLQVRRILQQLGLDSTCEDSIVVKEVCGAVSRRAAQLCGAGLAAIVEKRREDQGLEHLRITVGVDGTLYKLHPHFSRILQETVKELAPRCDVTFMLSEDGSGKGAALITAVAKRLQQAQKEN
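Test system: Recombinant HKDC1 (HK5) hexokinase enzyme, produced in-house | Input: HKDC1 at 5 µg/mL | Buffer or medium: Tris pH 8.0 buffer with MgCl2, Tween-20, BSA, BME | Schedule: 90 min reaction incubation at room temperature, dark | Technique: Resazurin-to-resorufin fluorescence via G6PDH and diaphorase coupling, 525/613 nm | Controls: DMSO wells with and without enzyme mix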
G6PDH counter = inhibits Leuconostoc G6PDH, flagging false hits in G6PDH-based assays; AID 1020; 200,000 compounds, 0.12% hits; inhibition, % at 5 µM; Purified L. mesenteroides G6PDH, diaphorase/resazurin coupled fluorescence, 45 min; in the data active = inhibition above about 50%
Tb hexokinase = T. brucei hexokinase 1 inhibition | AID 1430 | 220,000 compounds, 0.11% hits | recombinant TbHK1, G6PDH-coupled NADH A340 | inhibition, % at 10 µM;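 active = inhibition of 50% or more in the single-dose primary screen; inactive = inhibition below 50%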
Diaphorase inh = inhibits diaphorase or chemically oxidizes, flagging diaphorase assay artifacts; diaphorase resazurin-to-resorufin fluorescence, NADH, 16 min; bacterial (C. kluyveri) enzyme, not human; inhibition, % at 20 µM; 190,000 compounds, 0.69% hits; AID 1217;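 active = primary screen inhibition at 20 µM above a set limit, cut at about 50% in these data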;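 note: plate controls were DMSO with full reaction for no effect and wells lacking NADH for full effect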
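Test system: bacterial diaphorase enzyme (C. kluyveri); Quantity: 0.14 U/mL diaphorase, enzyme working solution; Times: reaction incubation of 16 min at room temperature; Measured by: fluorescence of resorufin formed from resazurin, Ex 544/Em 590 nm; Benchmarks: positive control minus NADH, DMSO neutral control.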
Numbers without * were called inactive. Only some compounds are listed: those with a hit (about 1.3% of all), similar ones and a draw of the others.

`CCN(C(=O)c1coc(=O)c(Br)c1)c1ccc2c(c1)OCO2` gave PfG6PD inh 50.2, HKDC1 inhibitor 17.4, G6PDH counter 26.9, Tb hexokinase -28.3 and Diaphorase inh 66.3*.
CN(/C=C/C(=C/C=[N+](C)c1ccccc1)OCCCS(=O)(=O)[O-])c1ccccc1 was read as PfG6PD inh -15.7, HKDC1 inhibitor -7.5, G6PDH counter -2.3, Tb hexokinase 6.2 and Diaphorase inh 24.8.
`COc1ccc(S(=O)(=O)/N=C2/C=CC(=O)C(C)=C2C)cc1` gave PfG6PD inh 62.0*, HKDC1 inhibitor 51.8*, G6PDH counter 39.8, Tb hexokinase -4.7 and Diaphorase inh 28.6.
`COc1ccccc1-n1c(SCC(=O)N2CCCCC2)nc(O)c(Cc2ccccc2)c1=O` gave PfG6PD inh -12.6 and HKDC1 inhibitor -3.6.
Screening O=C(Nc1scc(-c2ccc(F)cc2)c1C(=O)O)c1ccco1 returned PfG6PD inh -7.1, HKDC1 inhibitor 10.5, G6PDH counter 4.7, Tb hexokinase -27.5 and Diaphorase inh 9.8.
Screening O=[N+]([O-])c1ccccc1/C=C/C=N/n1c(-c2ccccc2)n[nH]c1=S returned PfG6PD inh 15.1, HKDC1 inhibitor 14.2, G6PDH counter 0.6, Tb hexokinase -3.7 and Diaphorase inh 68.2*.
For Nc1scc2c(C(=O)N/N=C/c3ccc(Cl)cc3)nn(-c3ccccc3)c(=O)c12 the results were PfG6PD inh 56.0, HKDC1 inhibitor 18.9, G6PDH counter 20.4, Tb hexokinase -4.6 and Diaphorase inh 75.2*.
For O=C(CSc1ccc2nnc(-c3ccc(F)cc3)n2n1)N1CCCc2ccccc21 the results were PfG6PD inh -15.1, HKDC1 inhibitor -3.4, G6PDH counter -1.0, Tb hexokinase -4.2 and Diaphorase inh 58.9*.
Screening CCOc1ccc(C(=O)N2CCn3c2nc2ccccc23)cc1 returned PfG6PD inh 5.0, HKDC1 inhibitor -4.0, G6PDH counter 6.0, Tb hexokinase -9.1 and Diaphorase inh 14.3.
Screening CC(Sc1nc(-c2ccccc2)cc(C(F)(F)F)n1)C(=O)N1CCCCC1 (centres undefined) returned PfG6PD inh -11.8, HKDC1 inhibitor 5.8, G6PDH counter 2.8, Tb hexokinase -3.4 and Diaphorase inh 11.5.
COc1ccc(CN2C(=O)C(Cc3ccccc3)Nc3ncnc(N4CCCCC4)c32)cc1 (centres undefined) was read as PfG6PD inh 7.4 and HKDC1 inhibitor 6.2.
For COc1ccc(CCNC(=O)C2CCN(S(=O)(=O)N3CC(C)CC(C)C3)CC2)cc1OC (centres undefined) the results were PfG6PD inh -10.0, HKDC1 inhibitor -3.1, G6PDH counter -5.6, Tb hexokinase 53.4* and Diaphorase inh 9.4.
COc1cc(/C=C2/C(=O)c3cccc([N+](=O)[O-])c3C2=O)c(Br)cc1O was read as PfG6PD inh 19.4, HKDC1 inhibitor 28.6, G6PDH counter -3.3, Tb hexokinase 22.9 and Diaphorase inh 50.3*.
`Oc1ccc(/C=N/Nc2cc(N3CCCC3)nc(N3CCCC3)n2)cc1O` gave PfG6PD inh 16.1, HKDC1 inhibitor 15.3, G6PDH counter 48.6, Tb hexokinase -12.4 and Diaphorase inh 61.9*.
For C=CCc1cc(/C=C/c2nc(O)c([N+](=O)[O-])c(=O)[nH]2)cc(OC)c1O the results were PfG6PD inh 30.1, HKDC1 inhibitor 10.7, G6PDH counter 5.4, Tb hexokinase -11.0 and Diaphorase inh 71.3*.
`CCN(CC)S(=O)(=O)c1ccc(C(=O)NCCc2cc3c(OC)ccc(OC)c3[nH]c2=O)cc1` gave PfG6PD inh 29.2, HKDC1 inhibitor 28.2, G6PDH counter 13.6, Tb hexokinase -7.1 and Diaphorase inh 24.3.
Screening CCc1cc(-c2n[nH]c(CCC(=O)O)c2-c2nc3ccccc3n2C)c(O)cc1O returned PfG6PD inh 25.4, HKDC1 inhibitor 3.4, G6PDH counter 6.8, Tb hexokinase -7.1 and Diaphorase inh 16.3.
COC(=O)c1ccc(CSc2nc3ccccc3c(=O)n2N)cc1 was read as PfG6PD inh 2.6 and HKDC1 inhibitor -1.7.
For O=S(=O)(c1ccc(S(=O)(=O)N2CCCC2)cc1)N1CCCCC1 the results were PfG6PD inh 2.1 and HKDC1 inhibitor -6.7.
On1c2c(c3c4nonc4ccc31)CCCC2 was read as G6PDH counter 47.3, Tb hexokinase -7.7 and Diaphorase inh 55.5*.
Cc1nc2scc(-c3ccccc3)c2c(=O)n1N was read as PfG6PD inh -19.6, HKDC1 inhibitor -13.2, G6PDH counter 1.2, Tb hexokinase 1.7 and Diaphorase inh 17.1.
NC(=O)C1CCN(c2nc(-c3cccs3)cs2)CC1 was read as PfG6PD inh 73.2* and HKDC1 inhibitor 2.2.
Screening CCOC(=O)N1CCN(Cc2cc(Cl)c3cccnc3c2O)CC1 returned PfG6PD inh -2.1, HKDC1 inhibitor -6.0, G6PDH counter 41.0, Tb hexokinase -12.9 and Diaphorase inh 61.0*.
Screening Cc1ccccc1COc1ccc(/C(O)=C2/C(=O)C(=O)N(CCCn3ccnc3)C2c2ccco2)cc1 (centres undefined) returned PfG6PD inh -23.9, HKDC1 inhibitor -1.4, G6PDH counter 4.5 and Diaphorase inh 5.5.
Screening CN1CCN(C(=O)c2cccc(S(=O)(=O)N3CCCCC3)c2)CC1 returned PfG6PD inh -20.1, HKDC1 inhibitor 10.2, G6PDH counter -3.4, Tb hexokinase -6.2 and Diaphorase inh 12.9.
Screening Cc1cccnc1NC(=O)Cn1nc(-c2ccccc2)oc1=S returned PfG6PD inh 2.1, HKDC1 inhibitor -11.4, G6PDH counter 6.1, Tb hexokinase 3.1 and Diaphorase inh -6.3.
Screening CC(=O)N1c2ccc3ccccc3c2C2C=CCC2C1c1ccc(Br)cc1 (centres undefined) returned G6PDH counter 8.9, Tb hexokinase -15.6 and Diaphorase inh 26.3.
Screening COc1ccccc1N1CCN(Cc2ccc(O)c3ncccc23)CC1 returned PfG6PD inh -15.9, HKDC1 inhibitor -7.3, G6PDH counter 29.1, Tb hexokinase 15.8 and Diaphorase inh 56.7*.
Brc1ccc(NCc2nnc3n2CCCCC3)cc1 was read as PfG6PD inh -19.6, HKDC1 inhibitor 2.3, G6PDH counter 6.4, Tb hexokinase -0.9 and Diaphorase inh 9.1.
CC(C)OCCCNC(=O)CN1C(=O)CSc2ccc(S(=O)(=O)N3CCOCC3)cc21 was read as PfG6PD inh 0.2.
`CC(=O)n1c2ccccc2c2nc3ccccc3nc21` gave PfG6PD inh -7.5 and HKDC1 inhibitor -6.6.
CC(C)c1ccc(/C=N/Nc2cc(N3CCOCC3)nc(N3CCOCC3)n2)cc1 was read as PfG6PD inh 22.0, HKDC1 inhibitor 2.3, G6PDH counter 24.3, Tb hexokinase -17.3 and Diaphorase inh 63.0*.

Screens as filed in PubChem BioAssay.
